Source: the EternaBench riboswitch data

Test system: MS2 coat protein
Assay: apparent Kd, MS2 coat protein; higher = weaker binding; RNA-MaP array; FMN 200 µM where present
Procedure, shortened: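 Stalled E. coli RNA polymerase transcribed the designs on Illumina sequencing-chip clusters. SNAP-549-labelled MS2 coat protein was titrated from 0.7 or 1.5 nM, doubling to 3 µM, without and then with constant ligand, in 100 mM Tris-HCl pH 7.5, 80 mM KCl, 4 mM MgCl2, BSA, DTT, yeast tRNA and Tween-20. Per-cluster binding curves were fitted to green signal normalised to red-channel RNA signal and control-cluster median Fmax. The apparent Kd is the median of the filtered fits.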

[1] = designed as: ON switch for flavin mononucleotide, no ligand
[2] = ligand present: flavin mononucleotide, designed as: ON switch for flavin mononucleotide

Row | Sequence | apparent Kd [1] [nM] | apparent Kd [2] [nM] | apparent Kd (designed as: OFF switch for flavin mononucleotide, no ligand) [nM] | apparent Kd (ligand present: flavin mononucleotide, designed as: OFF switch for flavin mononucleotide) [nM]
1 | UGGAUGGUAUGAGGAUAUGCGCGCGAAACGCGCGCAGAAGGCGUGUCAAUAGACAUGAGGAUCACCCAUGUAUUAUCCAUCCAA | 130 | 12.3 |  | 
2 | UGGCUACAUGAGGAUCACCCAUGUCAGGAUAUGCCGUCGGCUUGCGUUCGUCGUUCGGGUAGAAGGGACUGCGG |  |  | 85.3 | 106
3 | UGGGACGUCGUAGGAUAUGUAGGAUAUUCCUACAUGAGGAUCACCCAUGUUGACAUGGAAGAAGGACAGAAGGACGAUGUCCAU | 211 | 4.78 |  | 
4 | UGGUAACAUGAGGAUCACCCAUGUCAAAUGAAUCGAGGAUAUGGGAAUUAACAACACAAACUAGAAGGCGAAUUUG | 303 | 247 |  | 
5 | UGGUACAUGGGAGGAUAUCAUGUGAGAACAUGAGGAUCACCCAUGUCGAUGGAGACAUCGGAGAUUGAGAAGGCCCAUGUACCU | 1210 | 63.8 |  | 
6 | UGGUACAUGGGAGGAUAUGGGUUGAUAACAUGAGGAUCACCCAUGUUAAAUAUGGCGAGAGCCAACUAGAAGGCCCAUGUACCU | 594 | 38.8 |  | 
7 | UGGUACUACGGAGGAUAUCAUGUAUAUACAUGAGGAUCACCCAUGUCGUACGAGAGUACGGAGAUUGAGAAGGCCGUAGUACCU | 38.7 | 16.2 |  | 
8 | UGGUACUAGGGAGGAUAUGGGAAAAUACAUGAGGAUCACCCAUGUUUAAGAAUGCCGAGAGGCAACUAGAAGGCCCUAGUACCU | 16.2 | 5.26 |  | 
9 | UGGUACUAGGGAGGAUAUGGGAACAUACAUGAGGAUCACCCAUGUUUAAGAAUGCCGAGAGGCAACUAGAAGGCCCUAGUACCU | 15.7 | 4.96 |  | 
10 | UGGUACUAGGGAGGAUAUGGGAAGAUACAUGAGGAUCACCCAUGUCUAAGAAUGCCGAGAGGCAACUAGAAGGCCCUAGUACCU | 98.3 | 496 |  | 
11 | UGGUACUAGGGAGGAUAUGGGAAGAUACAUGAGGAUCACCCAUGUUUAAGAAUCCCGAGAGGCAACUAGAAGGCCCUAGUACCU | 8.08 | 6.96 |  | 
12 | UGGUACUAGGGAGGAUAUGGGAAGAUACAUGAGGAUCACCCAUGUUUAAGAAUGCAGAGAGGCAACUAGAAGGCCCUAGUACCU | 324 | 18.7 |  | 
13 | UGGUACUAGGGAGGAUAUGGGAAGAUACAUGAGGAUCACCCAUGUUUAAGAAUGCCGAUAGGCAACUAGAAGGCCCUAGUACCU | 406 | 18.7 |  | 
14 | UGGUACUAGGGAGGAUAUGGGAAGAUACAUGAGGAUCACCCAUGUUUAAGAAUGCCUAGAGGCAACUAGAAGGCCCUAGUACCU | 393 | 19.1 |  | 
15 | UGGUACUAGGGAGGAUAUGGGAAGAUACAUGAGGAUCACCCAUGUUUAAGAAUUCCGAGAGGCAACUAGAAGGCCCUAGUACCU | 35.7 | 13 |  | 
16 | UGGUACUAGGGAGGAUAUGGGAAGCUACAUGAGGAUCACCCAUGUUUAAGAAUGCCGAGAGGCAACUAGAAGGCCCUAGUACCU | 30.2 | 5.56 |  | 
17 | UGGUACUAGGGAGGAUAUGGGACGAUACAUGAGGAUCACCCAUGUUUAAGAAUGCCGAGAGGCAACUAGAAGGCCCUAGUACCU | 494 | 21.7 |  | 
18 | UGGUACUAGGUAGGAUAUGGGAAGAUACAUGAGGAUCACCCAUGUUUAAGAAUGCCGAGAGGCAACUAGAAGGCCCUAGUACCU | 652 | 78.9 |  | 
19 | UGGUACUCGGGAGGAUAUGGGAAGAUACAUGAGGAUCACCCAUGUUUAAGAAUGCCGAGAGGCAACUAGAAGGCCCUAGUACCU | 457 | 23.4 |  | 
20 | UGGUACUUCGGAGGAUAUCAUGUAGAUACAUGAGGAUCACCCAUGUCGUACGAGAGUACGGAGAUUGAGAAGGCCGAAGUACCU | 31.2 | 16 |  | 
21 | UGGUCAACAUCAGGAUAUUAACAUGGGCUACACUAAGAAGGGAUAAUGAAAUACGAACUAAACGCACAUGAGGAUCACCCAUGU | 34.4 | 25 |  | 
22 | UGGUCAUCAUCAGGAUAUUAACGUGGGCUACAUUAAGAAGGGAUAGUGGGAGAGGAUGUGAAACAUGAGGAUCACCCAUGUUGU | 13.3 | 10.6 |  | 
